Measured values taken from ChEMBL document CHEMBL1125903, “New derivatives of kanamycin B obtained by modifications and substitutions in position 6". 1. Synthesis and microbiological evaluation” (1991).
In brackets after ≈: the same amount, converted by molar mass.

Key:
Enterobacter cloacae = assay: Minimum inhibitory concentration measured against Enterobacter cloacae (ATCC 23355); format: functional
Summary of the method: (§1)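 Agar dilution MIC on Mueller-Hinton agar supplemented with CaCl2 and MgCl2 (NCCLS standards), 2-fold dilutions. Compounds tested as sulfate salts dissolved in sterile water; values expressed in mg/L of free base, with base content determined by 1H NMR. Spots of 10^4-10^5 CFU applied by multipoint inoculator. Growth read visually after 24 h at 37 °C.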

Escherichia coli = assay: Minimum inhibitory concentration measured against Escherichia coli (ATCC 25922); format: functional; summary of the method: as §1
Enterococcus faecalis = assay: Minimum inhibitory concentration measured against […] faecalis (ATCC 19431); format: functional; summary of the method: as §1
Staphylococcus aureus = assay: Minimum inhibitory concentration measured against Staphylococcus aureus (ATCC 25923); format: functional; summary of the method: as §1
Proteus vulgaris = assay: Minimum inhibitory concentration measured against Proteus vulgaris (ATCC 13315); format: functional; summary of the method: as §1
Bacillus subtilis = assay: Minimum inhibitory concentration measured against Bacillus subtilis (ATCC 6633); format: functional; summary of the method: as §1
Citrobacter freundii = assay: Minimum inhibitory concentration measured against Citrobacter freundii (ATCC 8090); format: functional; summary of the method: as §1
[1] = system: Staphylococcus epidermidis; assay: Minimum inhibitory concentration measured against Staphylococcus epidermidis (ATCC 12228); format: functional; summary of the method: as §1
Pseudomonas aeruginosa = assay: Minimum inhibitory concentration measured against Pseudomonas aeruginosa (NCTC 10701); format: functional; summary of the method: as §1
Klebsiella pneumoniae = assay: Minimum inhibitory concentration measured against Klebsiella pneumoniae (ATCC 13883); format: functional; summary of the method: as §1
Klebsiella aerogenes = assay: Minimum inhibitory concentration measured against Enterobacter aerogenes (ATCC 13048); format: functional; summary of the method: as §1
Serratia marcescens [2] = assay: Minimum inhibitory concentration measured against Serratia marcescens (ATCC 8100); format: functional; summary of the method: as §1
Salmonella typhimurium = assay: Minimum inhibitory concentration measured against Salmonella Typhimurium (ATCC 14028); format: functional, Salmonella enterica subsp. enterica serovar Typhimurium; conditions: Salmonella enterica; summary of the method: as §1
Serratia marcescens [3] = assay: Minimum inhibitory concentration measured against CDC 87457 strain; format: functional; summary of the method: as §1

| MIC (Enterobacter cloacae) [mg/L] | MIC (Escherichia coli) [mg/L] | MIC (Enterococcus faecalis) [mg/L] | MIC (Staphylococcus aureus) [mg/L] | MIC (Proteus vulgaris) [mg/L] | MIC (Bacillus subtilis) [mg/L] | MIC (Citrobacter freundii) [mg/L] | MIC [1] [mg/L] | MIC (Pseudomonas aeruginosa) [mg/L] | MIC (Klebsiella pneumoniae) [mg/L] | MIC (Klebsiella aerogenes) [mg/L] | MIC (Serratia marcescens [2]) [mg/L] | MIC (Salmonella typhimurium) [mg/L] | Compound | MIC (Serratia marcescens [3]) [mg/L] |
| --- | --- | --- | --- | --- | --- | --- | --- | --- | --- | --- | --- | --- | --- | --- |
| 32 (≈ 28.1 µM) | > 64 | > 64 | > 64 | > 64 | > 64 | > 64 | > 64 | > 64 | > 64 | > 64 | > 64 | > 64 | CCCCCC(=O)N(CCCC)CC1OC(OC2C(NC(=O)OC(C)(C)C)CC(NC(=O)OC(C)(C)C)C(OC3OC(CNC(=O)OC(C)(C)C)C(O)C(O)C3NC(=O)OC(C)(C)C)C2O)C(O)C(NC(=O)OC(C)(C)C)C1O (stereo not drawn) |  |
| 1 (≈ 0.962 µM) | 32 (≈ 30.8 µM) | > 64 | 4 (≈ 3.85 µM) | 8 (≈ 7.7 µM) | 32 (≈ 30.8 µM) | 8 (≈ 7.7 µM) | 2 (≈ 1.92 µM) | > 64 | 8 (≈ 7.7 µM) | 32 (≈ 30.8 µM) | > 64 | 64 (≈ 61.6 µM) | CC(=O)N(C)CC1OC(OC2C(NC(=O)OC(C)(C)C)CC(NC(=O)OC(C)(C)C)C(OC3OC(CNC(=O)OC(C)(C)C)C(O)C(O)C3NC(=O)OC(C)(C)C)C2O)C(O)C(NC(=O)OC(C)(C)C)C1O (stereo not drawn) |  |
| 0.25 (≈ 0.24 µM) | 2 (≈ 1.92 µM) | 8 (≈ 7.68 µM) | 1 (≈ 0.959 µM) | 1 (≈ 0.959 µM) | 4 (≈ 3.84 µM) | 1 (≈ 0.959 µM) | 0.25 (≈ 0.24 µM) | > 64 | 2 (≈ 1.92 µM) | 4 (≈ 3.84 µM) | > 64 | 8 (≈ 7.68 µM) | CCCSCC1OC(OC2C(NC(=O)OC(C)(C)C)CC(NC(=O)OC(C)(C)C)C(OC3OC(CNC(=O)OC(C)(C)C)C(O)C(O)C3NC(=O)OC(C)(C)C)C2O)C(O)C(NC(=O)OC(C)(C)C)C1O (stereo not drawn) |  |

| Compound | MIC (Enterobacter cloacae) [mg/L] | MIC (Escherichia coli) [mg/L] | MIC (Enterococcus faecalis) [mg/L] | MIC (Staphylococcus aureus) [mg/L] | MIC (Proteus vulgaris) [mg/L] | MIC (Bacillus subtilis) [mg/L] | MIC (Citrobacter freundii) [mg/L] | MIC [1] [mg/L] | MIC (Pseudomonas aeruginosa) [mg/L] | MIC (Klebsiella pneumoniae) [mg/L] | MIC (Klebsiella aerogenes) [mg/L] | MIC (Serratia marcescens [2]) [mg/L] | MIC (Salmonella typhimurium) [mg/L] | MIC (Serratia marcescens [3]) [mg/L] |
| --- | --- | --- | --- | --- | --- | --- | --- | --- | --- | --- | --- | --- | --- | --- |
| NC[C@H]1O[C@H](O[C@H]2[C@H](O)[C@@H](O[C@H]3O[C@H](CO)[C@@H](O)[C@H](N)[C@H]3O)[C@H](N)C[C@@H]2N)[C@H](N)[C@@H](O)[C@@H]1O [BEKANAMYCIN] | 0.25 (≈ 0.517 µM) | 1 (≈ 2.07 µM) | 16 (≈ 33.1 µM) | 0.5 (≈ 1.03 µM) | 0.25 (≈ 0.517 µM) | 0.5 (≈ 1.03 µM) | 0.5 (≈ 1.03 µM) | 0.25 (≈ 0.517 µM) | 32 (≈ 66.2 µM) | 0.25 (≈ 0.517 µM) | 0.5 (≈ 1.03 µM) | 1 (≈ 2.07 µM) | 1 (≈ 2.07 µM) | 1 (≈ 2.07 µM) |
